High-throughput results as filed in PubChem BioAssay.
DAT uptake mod = modulates human dopamine transporter uptake under cocaine | Q01959 | LLC-PK1 hDAT cells, [14C]-dopamine uptake with cocaine IC80; actives deviate in either direction | B-score at 10 µM | actives 1.3% (n = 110,000);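 active means Z score or B-score, a plate-position-corrected score, falls beyond the plate's 99.7% confidence bounds, in either direction; inactive means both scores lie inside the 99.7% bounds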
MMP-13 inhibitor = MMP13 (human) collagenase inhibition | inhibition, % at 4 µM | P45452 | actives 0.07% (n = 65,000) | AID 570 | MMP-13 fTHP FRET cleavage, Mca fluorescence;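 active means inhibition above the mean of compound-free control plate wells plus 3 SD, cut at about 14% in these data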
AP ELISA ortho = alternative pathway complement inhibition, orthogonal assay; Human serum alternative complement pathway, LPS-coated ELISA, C3 deposition; tested in compound mixtures; inhibition, % at 5 µM; actives 0.08% (n = 62,000); AID 1235;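 active means inhibition above 30% in each of the two pooled mixtures holding the compound, so the lower value exceeds 30%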
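Medium: diluted human serum in Mg2+-EGTA GVB++. Assay system: human serum complement alternative pathway, C3 deposition onto LPS. Also added: Plate-bound LPS. Technique: Anti-C3 ELISA, OD 450 nm. Measure: percent inhibition. Incubation: 1 h at 37 °C. Dosing: 5 µM each compound, pools of ten, 50 µM per pool.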
Candida biofilm = kills Candida albicans biofilms | inhibition, % at 6 µM | C. albicans biofilm + clotrimazole, Alamar Blue | actives 0.14% (n = 85,000) | AID 834;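 active means inhibition above 20%; inactive means inhibition below 20%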;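 further: preformed 24 hr biofilms exposed to compound for 48 hr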
D1 allo mod = allosteric modulators of human D1 dopamine receptor. actives 5.9% (n = 58,000). HEK293 D1, CRE-luciferase, dopamine EC30 potentiation; actives deviate in either direction. B-score at 10 µM. AID 641;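 active means luminescence count or its row- and column-corrected plate score outside the 99.7% band of the plate's sample wells, on either side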
Target sequence (P21728 whole entry, looked up): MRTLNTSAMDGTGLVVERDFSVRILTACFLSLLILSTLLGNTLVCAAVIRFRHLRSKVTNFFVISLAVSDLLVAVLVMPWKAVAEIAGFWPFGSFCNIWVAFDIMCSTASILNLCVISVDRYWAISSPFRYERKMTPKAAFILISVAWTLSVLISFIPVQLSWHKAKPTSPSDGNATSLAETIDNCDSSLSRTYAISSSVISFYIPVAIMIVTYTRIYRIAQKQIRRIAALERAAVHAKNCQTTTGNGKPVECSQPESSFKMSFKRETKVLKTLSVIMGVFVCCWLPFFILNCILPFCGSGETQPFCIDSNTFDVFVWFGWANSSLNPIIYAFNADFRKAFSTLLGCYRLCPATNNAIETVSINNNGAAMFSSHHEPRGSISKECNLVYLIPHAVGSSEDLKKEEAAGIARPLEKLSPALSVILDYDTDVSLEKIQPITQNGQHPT
A number is an active result; n = inactive; x = no result given. The entries come from a sample that favours hits as a whole.

SMILES	DAT uptake mod	MMP-13 inhibitor	AP ELISA ortho	Candida biofilm	D1 allo mod
Cc1nc2ccccc2c2oc(C(=O)Nc3ccc4c(c3)OCCO4)cc12	n	n	n	n	-2.54
CCCC(=O)Nc1cccc(-c2nc3cc(C)c(C)cc3o2)c1	n	n	n	n	n
Cc1nnc2c3ccccc3c(-c3ccccc3)nn12	n	n	n	n	15
CCOC(=O)c1ccc(N2C(=O)CC(N3CCN(C(=O)c4ccco4)CC3)C2=O)cc1 (stereo unspecified)	2.56	n	n	n	n
Cc1ccc(C)n1-c1sc2c(c1C#N)CCCC2	n	x	x	n	x
COc1ccc(S(=O)(=O)N2CCC(C(=O)N3CCc4ccccc4C3)CC2)cc1Cl	n	x	x	n	x
O=[N+]([O-])c1cccc(/C=C/c2nc3ccc([N+](=O)[O-])cc3[nH]2)c1	n	x	x	x	x
C=CCn1c(SCc2cc(=O)n3ccsc3n2)nc2sc(C)c(C)c2c1=O	n	n	n	n	4
Cc1ccc(-c2cc3nc(C)cc(NCc4ccco4)n3n2)cc1	-3.9	n	n	n	n
CC(Oc1ccc(Cl)cc1Cl)C(=O)NCCCn1ccnc1 (stereo unspecified)	n	n	n	n	x
CCN(CC)c1ccc(C2CC(=O)Nc3cc(OC)c(OC)cc32)cc1 (stereo unspecified)	2.36	n	n	n	n
O=C(C1CCN(S(=O)(=O)c2ccccc2)CC1)N1CCOCC1	n	x	x	n	x
CCOc1ccc(OCc2cccc(C(=O)O)c2)cc1	n	n	n	x	-4.5
CCC(=O)n1nc(-c2ccccc2)nc1N	n	x	x	n	x
O=C(NC1CCN(Cc2ccccc2)CC1)C1COc2ccccc2O1 (stereo unspecified)	n	n	n	n	-3.94
O=C(O)c1ccc(COc2ccc(CO)cc2Cl)cc1	n	n	n	n	n
COc1cccc(N2C(=O)C(CC(=O)Nc3ccccc3)N(C3CCCCC3)C2=O)c1 (stereo unspecified)	n	n	n	x	-7.4
C=CCOC(=O)C1=C[C@@H](c2coc3ccccc3c2=O)C[C@@H](OCCCCO)O1	2.8	x	x	x	x
CS(=O)(=O)N1c2ccccc2[C@]2([C@@]34C[C@H]5C(=O)N[C@@H](Cc6ccccc6)C(=O)N5[C@@H]3N(S(C)(=O)=O)c3ccccc34)C[C@H]3C(=O)N[C@@H](Cc4ccccc4)C(=O)N3[C@H]12	n	x	x	x	x
Cc1cccc(N2CCN(C(=O)C3CCN(S(=O)(=O)c4cccc5cccnc45)CC3)CC2C)c1 (stereo unspecified)	n	n	n	n	-3.8
CCOc1cc(CNn2nnnc2N)cc(Cl)c1OCC(=O)NC(C)(C)C	n	x	x	n	x
O=C(CC1C(=O)NCCN1C(=S)Nc1ccccc1)Nc1ccc2c(c1)OCCO2 (stereo unspecified)	n	x	x	n	x
CCCCCCn1c(SCCC)nc2c1c(=O)[nH]c(=O)n2C	n	n	n	n	n
Cc1ccc(C)n1/N=C1/NC(=O)CS1	-3.08	n	n	n	n
O=C(Nc1ccc(Cl)cc1)Nc1cccnc1	-2.3	x	x	n	x
SMILES	DAT uptake mod	MMP-13 inhibitor	AP ELISA ortho	Candida biofilm	D1 allo mod
CCOC(=O)c1c(C)n(C)c2ccc(OCC(O)Cn3nc(C)c(Br)c3C)cc12 (stereo unspecified)	-8.5	n	x	x	n
Cc1cc(C)n2nc(SCC(=O)c3ccc[nH]3)nc2n1	n	n	n	n	n
Cc1ccc2cc3cc(C(=O)N(C)C4CCCCC4)oc3nc2c1	x	n	n	n	-3.5
COc1ccc(C(=O)OCCN2C(=O)c3ccccc3C2=O)cc1OC	x	x	n	x	5.7
CCOC(=O)C(C)Sc1nc2c(c(=O)[nH]c(=O)n2C)n1CCc1ccccc1 (stereo unspecified)	n	n	n	n	5.61
COC(=O)c1cc2c(C)c(C)c3ccccn3c-2c1C(=O)OC	-9.15	x	x	x	x
O=C(NCc1cccnc1)C1CC(=O)N(CCc2ccccc2)C1 (stereo unspecified)	n	x	x	n	x
COc1cccc(N2C(=O)C(CC(=O)Nc3ccc(F)cc3)N(C3CCCCC3)C2=O)c1 (stereo unspecified)	n	n	n	n	n
CC(C)N=C(NC#N)SCc1ccccc1F	-8.5	n	n	n	n
O=C(C[n+]1cc2ccccc2c2ccccc21)c1ccccc1	n	x	x	x	x
O=C1C=C(c2cc3ccccc3s2)CCC1	n	x	x	x	x
Cc1cc(=O)n2nc(-c3ccccc3)sc2n1	-2.68	n	n	n	n
O=C(Nc1cccnc1)c1ccccc1F	n	n	n	n	n
O=C(CSc1nnc(-c2cccs2)n1-c1cccc(Cl)c1)c1cccc2c1OCCO2	n	x	x	n	x
CN(Cc1ccccc1)c1nc2c(c(=O)[nH]c(=O)n2C)n1C	n	n	x	n	n
Cc1nc2oc3c(NCc4ccccn4)ncnc3c2c2c1COC(C)(C)C2	n	n	n	n	12
CC(C(=O)OCC(=O)Nc1ccc(S(=O)(=O)N2CCCCC2)cc1)N1C(=O)c2ccccc2C1=O (stereo unspecified)	n	x	x	x	x
Cc1cccc(N(C)C(=O)c2cc3cc4ccc(C)cc4nc3o2)c1	n	n	n	n	n
O=C(O)CP(=O)(c1ccccc1)c1ccccc1	n	n	n	n	n
